Results published in ChEMBL document CHEMBL2434829, “Synthesis of new andrographolide derivatives and evaluation of their antidyslipidemic, LDL-oxidation and antioxidant activity” (2013).
Activity calls are given as the source filed them. The calls are words filed in the database; no cut-off is given here.

Experiments:
[1] = Antioxidant activity assessed as decrease in hydroxyl radicals level by measuring formation of malondialdehyde at 200 ug/ml after 90 mins by spectrophotometric analysis relative to control; assay type: functional; set-up: scale not given: the % may be the effect or the level left
In short: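 Hydroxyl radicals generated without enzyme from deoxyribose 2.8 mM, FeSO4·7H2O 2 mM, sodium ascorbate 2.0 mM and H2O2 2.8 mM in 50 mM KH2PO4 pH 7.4. Compound at 200 µg/mL. Incubated 37 °C for 90 min. Mannitol as standard.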

Rattus norvegicus [2] = experiment: Antidyslipidemic activity in Charles foster rat assessed as decrease in triton WR-1339-induced triglyceride level in plasma at 100 mg/kg, po after 18 hrs relative to triton-treated rat; assay type: functional; set-up: scale not given: the % may be the effect or the level left
In short: (§1)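 Male adult Charles Foster rats (200–225 g), six per group. Triton WR-1339 400 mg/kg i.p., with test agent given orally at the same time as a gum acacia suspension in water; food withdrawn. Controls received vehicle. At 18 h, retro-orbital EDTA blood taken and centrifuged 2500 × g for 10 min at 4 °C. Plasma diluted 1:3 in saline; TC, PL and TG read enzymatically on an autoanalyzer. Percent change against triton group.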

Rattus norvegicus [3] = experiment: Antidyslipidemic activity in Charles foster rat assessed as increase in triton WR-1339-reduced post heparin lipolytic activity level in plasma at 100 mg/kg, po after 18 hrs by spectrophotometric analysis relative to triton-treated rat; assay type: functional; set-up: scale not given: the % may be the effect or the level left
In short: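 Triton WR-1339 hyperlipidemia in male Charles Foster rats: 400 mg/kg i.p. plus oral dose in gum acacia vehicle, fasted, 6 rats/group. Plasma taken 18 h later from retro-orbital blood. Post-heparin lipolytic activity measured spectrophotometrically as nmol free fatty acids formed/h/ml plasma. Percent change against triton-only rats; mean ± SD.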

[4] = Antioxidant activity assessed as reduction of microsomal lipid per-oxidation level by measuring formation of malondialdehyde at 200 ug/ml after 90 mins by spectrophotometric analysis relative to control; assay type: functional; set-up: scale not given: the % may be the effect or the level left
[5] = Antioxidant activity assessed as decrease in superoxide anions level by measuring formation of formazone at 200 ug/ml after 30 mins by spectrophotometric analysis relative to control; assay type: functional; set-up: scale not given: the % may be the effect or the level left
In short: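 Superoxide made enzymatically with xanthine ([…]), xanthine oxidase (0.04 U) and nitroblue tetrazolium (320 µM) in 100 mM phosphate buffer pH 8.2. Compound at 200 µg/mL, sonicated in buffer. Incubated 37 °C for 30 min, stopped with glacial acetic acid, formazan read spectrophotometrically. Allopurinol as standard.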

Rattus norvegicus [6] = experiment: Antidyslipidemic activity in Charles foster rat assessed as decrease in triton WR-1339-induced phospholipid level in plasma at 100 mg/kg, po after 18 hrs relative to triton-treated rat; assay type: functional; set-up: scale not given: the % may be the effect or the level left; in short: as §1
Rattus norvegicus [7] = experiment: Antidyslipidemic activity in Charles foster rat assessed as decrease in triton WR-1339-induced total cholesterol level in plasma at 100 mg/kg, po after 18 hrs relative to triton-treated rat; assay type: functional; set-up: scale not given: the % may be the effect or the level left; in short: as §1
Rattus norvegicus [8] = experiment: Antidyslipidemic activity in Charles foster rat assessed as increase in triton WR-1339-reduced lipoprotein lipase level in liver at 100 mg/kg, po relative to triton-treated rat; assay type: functional, organism-based; set-up: dose 100 mg/kg
In short: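 Rats given triton WR-1339 (400 mg/kg i.p.) with oral test agent in gum acacia, 6 per group. Liver homogenized 10% w/v in cold 100 mM phosphate buffer pH 7.2 and assayed for total lipoprotein lipase lipolytic activity. Mean ± SD.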

Row | SMILES | Activity [1] [%] | Activity (Rattus norvegicus [2]) [%] | Activity (Rattus norvegicus [3]) [%] | Activity [4] [%] | Activity [5] [%] | Activity (Rattus norvegicus [6]) [%] | Activity (Rattus norvegicus [7]) [%] | Activity (Rattus norvegicus [8])
1 | C=C1CC[C@@H]2[C@]3(C)COC(C)(C)O[C@@H]3CC[C@@]2(C)[C@@H]1C/C=C1/C(=O)OC[C@H]1OC(C)=O | 25 | 13 | 5 | 26 | 23 | 14 | 16 | 
2 | C=C1CC[C@@H]2[C@](C)(COS(=O)(=O)c3c(C)cc(C)cc3C)[C@H](O)CC[C@@]2(C)[C@@H]1C/C=C1/C(=O)OC[C@H]1OC(C)=O | 28 | 11 | 6 | 26 | 31 | 14 | 12 | 
3 | C[C@]1(CO)[C@H]2CC[C@@]3(CO3)[C@@H](C/C=C3/C(=O)OC[C@H]3O)[C@]2(C)CC[C@H]1O | 15 | 14 | 6 | 14 | 17 | 17 | 15 | 
4 | C=C1CC[C@@H]2[C@](C)(COC(C)=O)[C@H](OC(C)=O)CC[C@@]2(C)[C@@H]1C/C=C1/C(=O)OC[C@H]1OC(C)=O | 16 | 18 | 11 | 11 | 12 | 16 | 19 | 
5 | C=C1CC[C@H]2[C@@](C)(CCC(=O)[C@@]2(C)C=O)[C@@H]1C/C=C1/C(=O)OC[C@H]1O | 12 | 10 | 4 | 14 | 16 | 10 | 13 | 
6 | OC[C@@H](O)[C@@H](O)[C@H](O)[C@H](O)CO | 50 |  |  |  |  |  |  | 
7 | Oc1ncnc2[nH]ncc12 |  |  |  |  | 54 |  |  | 
8 | CC1CC[C@@H]2[C@](C)(CO)[C@H](O)CC[C@@]2(C)[C@@H]1CCC1C(=O)OC[C@H]1O (stereo partly specified) | 17 | 15 | 4 | 14 | 13 | 13 | 11 | 
9 | Cc1c(C)c2c(c(C)c1O)CC[C@@](C)(CCC[C@H](C)CCC[C@H](C)CCCC(C)C)O2 |  |  |  | 55 |  |  |  | 
10 | Cc1ccc(C)c(OCCCC(C)(C)C(=O)O)c1 [GEMFIBROZIL] |  | 28 | 16 |  |  | 30 | 30 | Active
11 | C=C1CC[C@@H]2[C@](C)(CO)[C@H](O)CC[C@@]2(C)[C@@H]1C/C=C1\C=COC1=O | 18 | 18 | 10 | 13 | 16 | 17 | 19 | 
12 | C=C1CC[C@@H]2[C@](C)(CO)[C@H](O)CC[C@@]2(C)[C@@H]1CCC1=CCOC1=O [DEOXYANDROGRAPHOLIDE] | 16 | 12 | 6 | 13 | 11 | 14 | 17 | 
13 | CC(C)OC(=O)C(C)(C)Oc1ccc(C(=O)c2ccc(Cl)cc2)cc1 [FENOFIBRATE] |  | 33 | 17 |  |  | 33 | 32 | Active
14 | C=C1CC[C@@H]2[C@](C)(CO)[C@H](O)CC[C@@]2(C)[C@@H]1C/C=C1/C(=O)OC[C@H]1OC(C)=O | 17 | 15 | 7 | 19 | 19 | 13 | 13 | 
15 | C=C1CC[C@@H]2[C@]3(C)COC(C)(C)O[C@@H]3CC[C@@]2(C)[C@@H]1C/C=C1/C(=O)OC[C@H]1O | 11 | 15 | 6 | 17 | 15 | 12 | 16 | 
16 | C=C1CC[C@@H]2[C@](C)(CO)[C@H](O)CC[C@@]2(C)[C@@H]1CCC1C(=O)OC[C@H]1O (stereo partly specified) | 11 | 11 | 5 | 10 | 14 | 10 | 12 | 
17 | C=C1CC[C@@H]2[C@](C)(COS(=O)(=O)c3c(C)cc(C)cc3C)[C@H](O)CC[C@@]2(C)[C@@H]1C/C=C1/C(=O)OC[C@H]1O | 25 | 20 | 12 | 26 | 23 | 20 | 22 | 
18 | CC1CC[C@@H]2[C@](C)(CO)[C@H](O)CC[C@@]2(C)[C@@H]1C/C=C1/C(=O)OC[C@H]1O (stereo partly specified) | 15 | 15 | 5 | 17 | 19 | 17 | 14 | 
19 | C=C1CC[C@@H]2[C@](C)(COS(=O)(=O)c3ccc(C)cc3)[C@H](O)CC[C@@]2(C)[C@@H]1C/C=C1/C(=O)OC[C@H]1OC(C)=O | 30 | 22 | 13 | 29 | 27 | 22 | 20 | 
